Assay: Inhibition of yeast alpha-glucosidase using p-nitrophenyl a-D-glucopyranoside as substrate by spectrophotometry
Parameters: species or system Saccharomyces cerevisiae
Method in brief: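 Yeast enzyme at 1 U/mL with 0.01 M p-nitrophenyl α-D-glucopyranoside substrate, in 0.067 M KH₂PO₄–Na₂HPO₄ buffer, pH 6.8. Reaction run at 37 °C for 10 min and inhibition read spectrophotometrically. Method adapted with slight modification from a published procedure.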

Row | Compound | IC50 [µM]
1 | CC(=O)Oc1cc([C@@H]2c3c(O)cc(O)cc3[C@H]3[C@H](c4ccc(O)c(OC(C)=O)c4)c4c(O)cc(O)cc4[C@@H]23)ccc1O | 131
2 | COc1cc([C@@H]2c3c(O)cc(O)cc3[C@H]3[C@H](c4ccc(O)c(O)c4)c4c(O)cc(O)cc4[C@@H]23)ccc1O (racemic) | 109
3 | Oc1cc(O)c2c(c1)[C@H]1[C@H](c3ccc(O)c(O)c3)c3c(O)cc(O)cc3[C@H]1[C@@H]2c1ccc(O)c(O)c1 [CARAROSINOL D] | 79.1
4 | OC[C@H]1NC[C@H](O)[C@@H](O)[C@@H]1O [DUVOGLUSTAT] | 20.6
5 | Oc1cc(O)cc(/C=C/c2ccc(O)c(O)c2)c1 [PICEATANNOL] | 34.3

Other lines, results leading:

Row | IC50 [µM] | Compound
6 | 69.3 | CC(=O)Oc1cc([C@H]2Oc3ccc(/C=C/c4cc(O)cc(O)c4)cc3O[C@@H]2c2cc(O)cc(O)c2)ccc1O (racemic)
7 | 1.13 | Oc1cc(O)cc(/C=C/c2cc(O)c3c(c2)[C@H](c2cc(O)cc(O)c2)[C@@H](c2ccc(O)c(O)c2)O3)c1 (racemic)
8 | 3.04 | COc1cc([C@H]2Oc3c(O)cc(/C=C/c4cc(O)cc(O)c4)cc3[C@@H]2c2cc(O)cc(O)c2)ccc1O (relative stereo)
9 | 70.2 | COc1cc(/C=C2/c3cc(O)cc(O)c3[C@H](c3ccc(O)c(OC)c3)[C@H]2c2cc(O)cc(O)c2)ccc1O [GNETULIN]
10 | 23.2 | Oc1cc(O)cc(/C=C/c2ccc3c(c2)O[C@H](c2cc(O)cc(O)c2)[C@@H](c2ccc(O)c(O)c2)O3)c1 [MAACKIN]

— ChEMBL document CHEMBL1817615, “Dimerization of piceatannol by Momordica charantia peroxidase and α-glucosidase inhibitory activity of the biotransformation products” (Bioorg Med Chem, 2011)
